Test results published in PubChem BioAssay.
The source made the active and inactive calls.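 How the source made its calls, unless noted: active means viability at or under a set limit in both replicates, limit being median viability minus 3 SD (cut at about 48% in these data, passing the limit was not always enough); inconclusive means at or under the limit in just one replicate; inactive means at or above the limit in both replicates.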

What was measured:
[1] = reduced viability of SK-BR-3 breast cancer cells – cell-based, 24 h, human, pilot screen (AID 572;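 active means viability at or below 10% of carrier control in both of two separate runs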;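 further: compound exposure lasted between 18 and 24 h rather than exactly 24 h; 100% = carrier-treated control wells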); settings: SK-BR-3 viability, CellTiter-Glo luminescence, at 10 µM, stronger effect = lower value
[2] = HUVEC growth inhibition – cell-based, human, primary screen (AID 575;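 active means viability at or below 30% in both replicate assays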;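 further: 100% = median of untreated cell wells with 0.1% DMSO on each plate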); settings: HUVEC proliferation, CellTiter-Glo luminescence, 72 h; at 10 µM; stronger effect = lower value
In short: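 Test system: HUVEC primary cells. Quantity: 1250 endothelial cells in each well. Dosing: single-point 10 µM, DMSO 0.1% final. Incubation: 72 h treatment at 37 °C. Measured by: CTG luminescence. Control set: DMSO cell controls and MePR drug controls. Plate: collagen-coated 384-well format.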

[3] = H69AR cell proliferation blockers – human, duplicate replicates, primary screen (AID 580); settings: H69AR lung tumor cells viability, ATP luminescence, 72 h; at 10 µM; stronger effect = lower value;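 further: 100% = mean luminescence of untreated wells and 0% = no signal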
[4] = MRP1 drug-resistance reversers in H69AR cells – cell-based, doxorubicin co-treatment, pilot screen (AID 601;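 active means viability loss from added drug above about 55%, and viability with drug at most 40%, in both replicates, limit read from the data, passing the limit was not always enough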); settings: CellTiter-Glo, 72 h, at 10 µM; for differential viability (reversal): stronger effect = higher value
[5] = yeast transport mutant growth inhibition pilot in 384-well plates, post-Golgi transport modulator project (AID 636; in the data active means inhibition above about 31%); settings: absorbance 615 nm, about 18 h, stronger effect = higher value
[6] = growth suppression of yeast trafficking mutant, preliminary HTS, modulators of trafficking downstream of Golgi apparatus project, 1536-format plate, OD 615 nm (AID 637; in the data active means inhibition above about 30%); settings: yeast transport mutant growth, absorbance 615 nm, 18 h; stronger effect = higher value
[7] = H69AR cells + 2 uM doxorubicin, measured here: viability with 2 uM doxorubicin, stronger effect = lower value
[8] = H69AR cells, compound alone cytotoxicity

Compound	viability [1]	viability [2]	viability [3]	differential viability (reversal) ([4]; H69AR cells + 2 uM doxorubicin)	viability [4, 7] [%]	viability [4, 8] [%]	inhibition [5]	inhibition [6]
Nc1nnc(SCc2cc3c(cc2Cl)OCO3)s1	118% (inactive)	94.4% (inactive)	99.7% (inactive)	14.4% (inactive)	85.2	99.7	-2.47% (inactive)	-1.13% (inactive)
CCN(CC)C(=O)C1=C(C)Nc2nnnn2C1c1cccnc1 (stereo not drawn)	94% (inactive)	109% (inactive)	93.8% (inactive)	4.5% (inactive)	89.3	93.8	0.52% (inactive)	3.11% (inactive)
CCOc1ccc(NC(=O)C2CC(=O)N(CC)C(=Nc3ccc4c(c3)OCO4)S2)cc1 (stereo not drawn)	87% (inactive)	109% (inactive)	84% (inactive)	-0.76% (inactive)	84.7	84	-2.84% (inactive)	-5.64% (inactive)
O=C1C2ON(c3ccc(Cl)cc3)C(c3ccco3)C2C(=O)N1c1ccccc1 (stereo not drawn)	116% (inactive)	81.4% (inactive)	100% (inactive)	8.97% (inactive)	91.2	100	-2.6% (inactive)	-3.61% (inactive)
COc1ccc(OC)c(Nc2nc(-c3cccs3)cs2)c1	82% (inactive)	60.7% (inactive)	76.5% (inactive)	-7.61% (inactive)	84.1	76.5	-6.71% (inactive)	0.36% (inactive)
Cc1cccc(N(C)C(=S)Oc2ccc3ccccc3c2)c1	89% (inactive)	109% (inactive)	97.1% (inactive)	13% (inactive)	84.1	97.1	0.26% (inactive)	1.83% (inactive)
CC1(C)C2CCC1(C)C(OC(=O)CSc1nc(N)cc(=O)[nH]1)C2 (stereo not drawn)	104% (inactive)	94.2% (inactive)	92.8% (inactive)	6.73% (inactive)	86.1	92.8	-2.53% (inactive)	-6.91% (inactive)
Cc1ccc2nc3c(cc2c1)CN(Cc1ccco1)C(=NCC1CCCO1)S3 (stereo not drawn)	100% (inactive)	65.6% (inactive)	7.64% (active)	-1.93% (inactive)	9.57	7.64	9.33% (inactive)	-0.18% (inactive)
Cc1nnc(NC(=O)C2CCCO2)s1 (stereo not drawn)	90% (inactive)	105% (inactive)	96.4% (inactive)	-10.5% (inactive)	107	96.4	-2.47% (inactive)	-0.91% (inactive)
NC(=O)C1(N2CCCCC2)CCN(C(=O)Nc2ccccc2C(F)(F)F)CC1	97% (inactive)	105% (inactive)	90.9% (inactive)	4.2% (inactive)	86.7	90.9	-0.39% (inactive)	5.08% (inactive)
Cc1nn(Cc2ccccc2)c(C)c1NC(=O)c1cc(-c2ccco2)on1	103% (inactive)	108% (inactive)	102% (inactive)	19.6% (inactive)	82.6	102	-5.6% (inactive)	-0.55% (inactive)
Cc1ccc(C2C(C(=O)c3sc(C)nc3C)=C(O)C(=O)N2CCN(C)C)o1 (stereo not drawn)	93% (inactive)	114% (inactive)	103% (inactive)	3.58% (inactive)	99.1	103	-3.65% (inactive)	0% (inactive)
Cc1cccc(N(CC(=O)Nc2ccc(CC#N)cc2)S(C)(=O)=O)c1	108% (inactive)	105% (inactive)	97% (inactive)	10.8% (inactive)	86.2	97	-10.8% (inactive)	2.74% (inactive)
CC1(C)CC(=O)C(C=NC(CCC(N)=O)C(=O)O)=C(O)C1 (stereo not drawn)	96% (inactive)	96.5% (inactive)	91.9% (inactive)	8.63% (inactive)	83.3	91.9	-8.22% (inactive)	0.18% (inactive)
COCCCn1nnnc1SCC(=O)Nc1nc(C)c(C)s1	109% (inactive)	89.2% (inactive)	88.1% (inactive)	2.5% (inactive)	85.6	88.1	-2.88% (inactive)	1.13% (inactive)
CC(=O)c1ccccc1OCCn1nnc(-c2ccc(C)cc2)n1	108% (inactive)	83.6% (inactive)	80.1% (inactive)	5.44% (inactive)	74.6	80.1	-8.9% (inactive)	2.1% (inactive)
Cc1cccc(N2CCN(C(=O)C3CCCN(S(=O)(=O)c4c(C)noc4C)C3)CC2)c1C (stereo not drawn)	78% (inactive)	53.1% (inactive)	81.9% (inactive)	2.14% (inactive)	79.7	81.9	-3.21% (inactive)	0.83% (inactive)
CC1(C)S[C@@H]2[C@H](NC(=O)C(C(=O)O)c3ccccc3)C(=O)N2[C@H]1C(=O)O (stereo partly drawn)	87% (inactive)	73.9% (inactive)	107% (inactive)	3.92% (inactive)	103	107	-1.43% (inactive)	-2.67% (inactive)

Compound	viability [1]	viability [2]	viability [3]	differential viability (reversal) ([4]; H69AR cells + 2 uM doxorubicin)	viability [4, 7] [%]	viability [4, 8] [%]	inhibition [5]	inhibition [6]
CCN(CC)C(=O)C1CCN(CC2CC=CCC2)CC1 (stereo not drawn)	97% (inactive)	109% (inactive)	94.8% (inactive)	-3.97% (inactive)	98.7	94.8	-2.93% (inactive)	-2.91% (inactive)
OCCNC1=NCCN1	54% (inactive)	99.5% (inactive)	96.8% (inactive)	6.17% (inactive)	90.7	96.8	-7.4% (inactive)	-0.55% (inactive)
CCCS(=O)(=O)N1CCCC(C(=O)NC(C)c2ccc3c(c2)OCCO3)C1 (stereo not drawn)	79% (inactive)	71.3% (inactive)	93.9% (inactive)	6.12% (inactive)	87.8	93.9	-2.34% (inactive)	0.49% (inactive)
C=CCc1ccccc1OCC(O)CN1CCN(Cc2ccc3c(c2)OCO3)CC1 (stereo not drawn)	101% (inactive)	73.8% (inactive)	70.1% (inactive)	-5.96% (inactive)	76	70.1	59.1% (active)	58.4% (active)
Cc1cccc(C(=O)O)c1NC(=O)c1ccc(F)cc1	109% (inactive)	107% (inactive)	104% (inactive)	3.75% (inactive)	100	104	0.27% (inactive)	-1.09% (inactive)
COc1ccccc1-c1nnc(NC(=O)c2ccc(S(=O)(=O)N(C)Cc3ccccc3)cc2)o1	85% (inactive)	23.9% (active)	19.2% (active)	-25.1% (inactive)	44.3	19.2	1.3% (inactive)	6.56% (inactive)
N#Cc1cnc(SCCc2ccccc2)nc1N	78% (inactive)	102% (inactive)	97.8% (inactive)	6.68% (inactive)	91.2	97.8	-5.14% (inactive)	0% (inactive)
O=C(Nc1cccnc1)Nc1ccc(F)c(Cl)c1	82% (inactive)	86.6% (inactive)	105% (inactive)	4.77% (inactive)	100	105	-2.19% (inactive)	12% (inactive)
CN(C)C(=O)Oc1ccc[n+](C)c1	92% (inactive)	102% (inactive)	87% (inactive)	5.36% (inactive)	81.6	87	-1.17% (inactive)	-2.33% (inactive)
Cc1ccc2c(c1)C(O)(CC(=O)c1ccc3c(c1)OCO3)C(=O)N2 (stereo not drawn)	78% (inactive)	92.3% (inactive)	94.3% (inactive)	8.13% (inactive)	86.2	94.3	-4.11% (inactive)	-7.58% (inactive)
Cc1ccc(C(O)c2nc3ccccc3n2C(C)C)cc1 (stereo not drawn)	62% (inactive)	101% (inactive)	91.5% (inactive)	3.7% (inactive)	87.8	91.5	-7.53% (inactive)	-5.82% (inactive)
COc1ccc(S(=O)(=O)Nc2ccc(Cl)cn2)c(C)c1C	100% (inactive)	107% (inactive)	88.5% (inactive)	0.69% (inactive)	87.8	88.5	-0.93% (inactive)	0% (inactive)
O=C(COC(=O)c1cc(S(=O)(=O)N2CCOCC2)cs1)c1ccccc1	115% (inactive)	93.3% (inactive)	99.9% (inactive)	16.3% (inactive)	83.5	99.9	-3.64% (inactive)	-1.97% (inactive)
CN1CCc2c(sc3c2c(=O)n(-c2ccccc2)c2nnc(SCc4ccccc4)n32)C1	77% (inactive)	108% (inactive)	95.8% (inactive)	9.76% (inactive)	86	95.8	-2.33% (inactive)	1.82% (inactive)
Cn1c(=O)c2c(ncn2CCO)n(C)c1=O	119% (inactive)	91% (inactive)	100% (inactive)	7.42% (inactive)	93	100	0% (inactive)	0.67% (inactive)
CN(C)CCOC(=O)C(c1ccccc1)C1(O)CCCC1 (stereo not drawn)	127% (inactive)	92.9% (inactive)	102% (inactive)	4.65% (inactive)	97	102	-1.43% (inactive)	2.33% (inactive)
CCc1c(C)nc2ncnn2c1N1CCC(C(=O)NCc2cccc(OC)c2)CC1	134% (inactive)	85.8% (inactive)	89.9% (inactive)	-9.81% (inactive)	99.7	89.9	-3.7% (inactive)	-1.29% (inactive)
O=C(OC1CCc2ccccc2C1=O)c1ccccc1O (stereo not drawn)	71% (inactive)	106% (inactive)	78.6% (inactive)	-13.2% (inactive)	91.8	78.6	-1.33% (inactive)	-1.27% (inactive)
